Reference: ChEMBL document CHEMBL1136914, “Synthesis and structure-activity relationships of bengazole A analogs” (2009)
≈ marks a conversion by molar mass, not a printed value. Calls of active or inactive are those of the source. No cut-off for these calls is given here.

Tests used:
Nakaseomyces glabratus [1] = assay: Antifungal activity against fluconazole-resistant Candida glabrata at 300 ug/disk by disk diffusion assay; type: functional; conditions: read-out: IZ
Summary of the method: (§1)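 Agar disk diffusion against a panel of five Candida species, including fluconazole-resistant strains. Compound was applied per disk at doses up to 300 μg/disk. Activity was read as the diameter of the zone of growth inhibition, in mm.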

Candida albicans [2] = assay: Antifungal activity against fluconazole-resistant Candida albicans CDFR1 […]; type: functional
Pichia kudriavzevii [3] = assay: Antifungal activity against Candida krusei at 300 ug/disk by disk diffusion assay; type: functional; conditions: read-out: IZ
Summary of the method: (§2)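 Disk diffusion on agar; test material applied as μg per paper disk (doses up to 300 μg/disk); activity read as zone of growth inhibition in mm.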

Candida albicans [4] = assay: Antifungal activity against fluconazole-resistant Candida albicans CDFR1 at 300 ug/disk by disk diffusion assay; type: functional; conditions: read-out: IZ; summary of the method: as §1
Candida albicans [5] = assay: Antifungal activity against Candida albicans isolate 96-489 after 24 hrs by microbroth dilution method; type: functional; conditions: isolate 96-489, 24 h
Summary of the method: (§3)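 Microbroth dilution MIC in RPMI medium, incubated at 37 °C for 24 h; MIC reported in μg/mL.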

Candida albicans [6] = assay: Antifungal activity against Candida albicans ATCC 14503 at 300 ug/disk by disk diffusion assay; type: functional; conditions: read-out: IZ; summary of the method: as §2
Candida albicans [7] = assay: Antifungal activity against Candida albicans isolate 96-489 at 300 ug/disk by disk diffusion assay; type: functional; conditions: read-out: IZ; summary of the method: as §1
Candida albicans [8] = assay: Antifungal activity against Candida albicans ATCC 14503 after 24 hrs by microbroth dilution method; type: functional; conditions: ATCC 14503, 24 h; summary of the method: as §3
Pichia kudriavzevii [9] = assay: Antifungal activity against Candida krusei after 48 hrs by microbroth dilution method; type: functional
Summary of the method: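 Microbroth dilution MIC in RPMI medium at 37 °C, with incubation extended to 48 h; MIC given in μg/mL.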

Pichia kudriavzevii [10] = assay: Antifungal activity against Candida krusei up to 300 ug/disk by paper disk diffusion assay; type: functional, organism-based; summary of the method: as §2
Candida albicans [11] = assay: Antifungal activity against Candida albicans isolate 96-489 up to 300 ug/disk by paper disk diffusion assay; type: functional, organism-based; summary of the method: as §2
Candida albicans [12] = assay: Antifungal activity against Candida albicans ATCC 14503 up to 300 ug/disk by paper disk diffusion assay; type: functional, organism-based; summary of the method: as §2
Nakaseomyces glabratus [13] = assay: Antifungal activity against Candida glabrata up to 300 ug/disk by paper disk diffusion assay; type: functional, organism-based; summary of the method: as §2
Escherichia coli = assay: Antibacterial activity against Escherichia coli; type: functional, organism-based
Pseudomonas aeruginosa = assay: Antibacterial activity against Pseudomonas aeruginosa; type: functional, organism-based
Candida albicans [14] = assay: Antifungal activity against Candida albicans ATCC 14503 at 10 ug/disk by disk diffusion assay; type: functional; conditions: read-out: IZ; summary of the method: as §1
Pichia kudriavzevii [15] = assay: Antifungal activity against Candida krusei at 10 ug/disk by disk diffusion assay; type: functional; conditions: read-out: IZ; summary of the method: as §2
Staphylococcus aureus = assay: Antibacterial activity against Staphylococcus aureus; type: functional, organism-based
Nakaseomyces glabratus [16] = assay: Antifungal activity against fluconazole-resistant Candida glabrata at 10 ug/disk by disk diffusion assay; type: functional; conditions: read-out: IZ; summary of the method: as §1
Candida albicans [17] = assay: Antifungal activity against Candida albicans isolate 96-489 at 10 ug/disk by disk diffusion assay; type: functional; conditions: read-out: IZ; summary of the method: as §2
Candida albicans [18] = assay: Antifungal activity against fluconazole-resistant Candida albicans CDFR1 at 10 ug/disk by disk diffusion assay; type: functional; conditions: read-out: IZ; summary of the method: as §1
Candida albicans [19] = assay: Antifungal activity against Candida albicans ATCC 14503; type: functional
Candida albicans [20] = assay: Antifungal activity against Candida albicans isolate 96-489 at 5 ug/disk by disk diffusion assay; type: functional; conditions: read-out: IZ; summary of the method: as §2
Candida albicans [21] = assay: Antifungal activity against fluconazole-resistant Candida albicans CDFR1 at 5 ug/disk by disk diffusion assay; type: functional; conditions: read-out: IZ; summary of the method: as §1
Candida albicans [22] = assay: Antifungal activity against Candida albicans ATCC 14503 at 5 ug/disk by disk diffusion assay; type: functional; conditions: read-out: IZ; summary of the method: as §2
Pichia kudriavzevii [23] = assay: Antifungal activity against Candida krusei at 5 ug/disk by disk diffusion assay; type: functional; conditions: read-out: IZ; summary of the method: as §2
Nakaseomyces glabratus [24] = assay: Antifungal activity against fluconazole-resistant Candida glabrata at 5 ug/disk by disk diffusion assay; type: functional; conditions: read-out: IZ; summary of the method: as §1

Row | Compound | zone of inhibition at 300 µg/disc (Nakaseomyces glabratus [1]) [mm] | MIC (Candida albicans [2]) [µg/mL] | zone of inhibition at 300 µg/disc (Pichia kudriavzevii [3]) [mm] | zone of inhibition at 300 µg/disc (Candida albicans [6]) [mm] | zone of inhibition at 300 µg/disc (Candida albicans [7]) [mm] | Activity (Pichia kudriavzevii [10]) | Activity (Candida albicans [11]) | Activity (Candida albicans [12]) | Activity (Nakaseomyces glabratus [13]) | also measured
1 | O=Cc1cocn1 | 10 | > 32 |  |  |  |  |  |  |  | 
2 | CCCCCCCCCCCCCC(=O)OC(c1ccc(Br)cc1)c1cnc(SC)o1 (stereo not given) | 0 | > 32 | 0 | 0 | 0 |  |  |  |  | zone of inhibition at 300 µg/disc (Candida albicans [4]): 0 mm; MIC (Candida albicans [5]): > 64 µg/mL; MIC (Candida albicans [8]): > 64 µg/mL; MIC (Pichia kudriavzevii [9]): > 64 µg/mL
3 | C[C@@H](O[Si](C)(C)C(C)(C)C)[C@@H]1OC(C)(C)O[C@@H]1C[C@@H](O)c1cocn1 | 0 | > 32 | 0 | 8 | 0 |  |  |  |  | zone of inhibition at 300 µg/disc (Candida albicans [4]): 0 mm
4 | CCCCCCCCCCCCCC(=O)OC(c1ccc2ccccc2c1)c1cnco1 (stereo not given) |  |  |  |  |  |  |  |  |  | MIC (Candida albicans [5]): > 64 µg/mL; MIC (Candida albicans [8]): > 64 µg/mL; MIC (Pichia kudriavzevii [9]): > 64 µg/mL
5 | CCCCCCCCCCCCCC(=O)OC(c1ccccc1)c1cnc(SC)o1 (stereo not given) | 0 | > 32 | 0 | 0 | 0 |  |  |  |  | zone of inhibition at 300 µg/disc (Candida albicans [4]): 0 mm
6 | CC(C)(C)C(O)c1cocn1 (stereo not given) | 0 | > 32 | 0 | 0 | 0 |  |  |  |  | zone of inhibition at 300 µg/disc (Candida albicans [4]): 0 mm
7 | CCCCCCCCCCCCCC(=O)OC(c1ccco1)c1nc(C(CCC)O[Si](C)(C)C(C)(C)C)co1 (stereo not given) |  |  |  |  |  | inactive | inactive | inactive | inactive | 
8 | CCCCCCCCCCCCCC(=O)OC(c1ccccc1)c1nc(C(O)CCC)co1 (stereo not given) |  |  |  |  |  | inactive | inactive | inactive | inactive | 
9 | CCCCCCCCCCCCCC(=O)OC(c1cnc(SC)o1)C(C)(C)C (stereo not given) | 0 | > 32 | 0 | 0 | 0 |  |  |  |  | zone of inhibition at 300 µg/disc (Candida albicans [4]): 0 mm
10 | CCCCCCCCCCCCCC(=O)OC(c1ccc2ccccc2c1)c1cnc(SC)o1 (stereo not given) |  |  |  |  |  |  |  |  |  | MIC (Candida albicans [5]): > 64 µg/mL; MIC (Candida albicans [8]): > 64 µg/mL; MIC (Pichia kudriavzevii [9]): > 64 µg/mL
11 | CCCCCCCCCCCCCC(=O)OC(c1cnco1)C(C)(C)C (stereo not given) | 0 | > 32 | 0 | 0 | 0 |  |  |  |  | zone of inhibition at 300 µg/disc (Candida albicans [4]): 0 mm
12 | C[C@@H](O[Si](C)(C)C(C)(C)C)[C@@H]1OC(C)(C)O[C@@H]1C[C@H](O)c1cocn1 | 0 | > 32 | 9 | 10 | 0 |  |  |  |  | zone of inhibition at 300 µg/disc (Candida albicans [4]): 0 mm
13 | CCCCCCCCCCCCCC(=O)OC(c1cnco1)c1nc(C(CCC)O[Si](C)(C)C(C)(C)C)co1 (stereo not given) |  |  |  |  |  | inactive | inactive | inactive | inactive | 
14 | CCCC(O[Si](C)(C)C(C)(C)C)c1coc(C(O)c2cnco2)n1 (stereo not given) |  |  |  |  |  | inactive | inactive | inactive | inactive | 
15 | CCCCCCCCCCCCCC(=O)O[C@@H](c1cnco1)c1nc([C@@H](O)C[C@@H](O)[C@@H](O)[C@@H](C)O)co1 [BENGAZOLE A] |  | > 32 |  |  |  |  |  |  |  | Activity (Escherichia coli): inactive; Activity (Pseudomonas aeruginosa): inactive; MIC (Candida albicans [5]): 1 µg/mL (≈ 1.91 µM); zone of inhibition at 10 µg/disc (Candida albicans [14]): 50 mm; zone of inhibition at 10 µg/disc (Pichia kudriavzevii [15]): 35 mm; Activity (Staphylococcus aureus): inactive; zone of inhibition at 10 µg/disc (Nakaseomyces glabratus [16]): 15 mm; zone of inhibition at 10 µg/disc (Candida albicans [17]): 15 mm; MIC (Candida albicans [8]): 1 µg/mL (≈ 1.91 µM); zone of inhibition at 10 µg/disc (Candida albicans [18]): 50 mm; MIC (Candida albicans [19]): 1 µg/mL (≈ 1.91 µM)
16 | OC(c1ccccc1)c1cnco1 (stereo not given) |  |  | 9 | 10 |  |  |  |  |  | 
17 | CCCCCCCCCCCCCC(=O)OC(c1ccccc1)c1nc(C(CCC)O[Si](C)(C)C(C)(C)C)co1 (stereo not given) |  |  |  |  |  | inactive | inactive | inactive | inactive | 
18 | CCCC(O[Si](C)(C)C(C)(C)C)c1coc(C(O)c2ccco2)n1 (stereo not given) |  |  |  |  |  | inactive | inactive | inactive | inactive | 
19 | CCCC(O[Si](C)(C)C(C)(C)C)c1coc(C(O)c2ccccc2)n1 (stereo not given) |  |  |  |  |  | inactive | inactive | inactive | inactive | 
20 | CCCCCCCCCCCCCC(=O)OC(c1ccccc1)c1cnco1 (stereo not given) | 0 | > 32 | 0 | 0 | 0 |  |  |  |  | zone of inhibition at 300 µg/disc (Candida albicans [4]): 0 mm
21 | CCCCCCCCCCCCCC(=O)OC(c1ccco1)c1nc(C(O)CCC)co1 (stereo not given) |  |  |  |  |  | inactive | inactive | inactive | inactive | 
22 | CCCCCCCCCCCCCC(=O)OC(c1cnco1)c1nc(C(O)CCC)co1 (stereo not given) |  |  |  |  |  | inactive | inactive | inactive | inactive | 
23 | OC(c1ccc2ccccc2c1)c1cnco1 (stereo not given) |  |  | 7.5 | 10 |  |  |  |  |  | MIC (Candida albicans [5]): 32 µg/mL (≈ 142 µM); MIC (Candida albicans [8]): > 64 µg/mL; MIC (Pichia kudriavzevii [9]): > 64 µg/mL
24 | COc1ccc(C(O)c2cnc(SC)o2)cc1 (stereo not given) |  |  | 0 | 8 | 0 |  |  |  |  | 
25 | CSc1ncc(C(O)C(C)(C)C)o1 (stereo not given) |  |  | 0 |  |  |  |  |  |  | 
26 | CSc1ncc(C(O)c2ccccc2)o1 (stereo not given) |  |  | 9 | 10 |  |  |  |  |  | 
27 | CSc1ncc(C(O)c2ccc(Br)cc2)o1 (stereo not given) |  |  | 9 | 13 | 12 |  |  |  |  | MIC (Candida albicans [5]): 8 µg/mL (≈ 26.7 µM); MIC (Candida albicans [8]): 4 µg/mL (≈ 13.3 µM); MIC (Pichia kudriavzevii [9]): 4 µg/mL (≈ 13.3 µM)
28 | C[C@@H]1[C@H](O)[C@@H](C)/C=C/C=C/C=C/C=C/C=C/C=C/C=C/[C@H](O[C@@H]2O[C@H](C)[C@@H](O)[C@H](N)[C@@H]2O)C[C@@H]2O[C@](O)(C[C@@H](O)C[C@@H](O)[C@H](O)CC[C@@H](O)C[C@@H](O)CC(=O)O[C@H]1C)C[C@H](O)[C@H]2C(=O)O [AMPHOTERICIN B] |  | > 32 |  |  |  |  |  |  |  | zone of inhibition at 5 µg/disc (Candida albicans [20]): 12 mm; zone of inhibition at 5 µg/disc (Candida albicans [21]): 23 mm; MIC (Candida albicans [5]): 0.5 µg/mL (≈ 0.541 µM); zone of inhibition at 5 µg/disc (Candida albicans [22]): 22 mm; MIC (Candida albicans [8]): 0.5 µg/mL (≈ 0.541 µM); zone of inhibition at 5 µg/disc (Pichia kudriavzevii [23]): 15 mm; zone of inhibition at 5 µg/disc (Nakaseomyces glabratus [24]): 19 mm; MIC (Pichia kudriavzevii [9]): 0.25 µg/mL (≈ 0.271 µM)
